Experimental data published in ChEMBL document CHEMBL1121770, “Substituted imidazo[2,3-alpha]pyridine-2-carbamate anthelmintics” (1981).

Assays:
Type in all cases: functional
Mus musculus [1] = assay: Compound was administered at 250 p.p.m. in the diet of mice, for percent reduction of Nematospiroides dubius in mice
Summary of the method: (§1)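 Mouse infection test run by Baker's method, three mice per treated group. Worm counts are averaged per mouse, and percent reduction is derived from them. Reductions below 20% are recorded as 0.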

Mus musculus [2] = assay: Compound was administered at 125 p.p.m. in the diet of mice, for percent reduction of Nematospiroides dubius in mice; summary of the method: as §1
Mus musculus [3] = assay: Compound was administered at 62.5 p.p.m. in the diet of mice, for percent reduction of Nematospiroides dubius in mice; summary of the method: as §1
Mus musculus [4] = assay: Compound was administered at 500 p.p.m. in the diet of mice, for percent reduction of Nematospiroides dubius in mice; summary of the method: as §1
Mus musculus [5] = assay: Compound was administered at 1000 p.p.m. in the diet of mice, for percent reduction of Nematospiroides dubius in mice; summary of the method: as §1

SMILES | Reduction (Mus musculus [1]) | Reduction (Mus musculus [2]) | Reduction (Mus musculus [3]) | Reduction (Mus musculus [4]) | Reduction (Mus musculus [5])
CCCOc1ccc2nc(NC(=O)OC)cn2c1 | 74% | 44% | 0% |  | 
COC(=O)Nc1cn2cc(Sc3ccccc3)ccc2n1 | 98% | 38% | 0% | 100% | 
COC(=O)Nc1cn2cc(C(=O)c3ccccc3)ccc2n1 |  |  |  | 0% | 0%
COC(=O)Nc1cn2cc(C(Cl)=C(Cl)Cl)ccc2n1 |  | 94% | 94% |  | 
CCCSc1ccc2nc(NC(=O)OC)cn2c1 | 100% | 74% | 0% |  | 
COC(=O)Nc1cn2cc([S+]([O-])c3ccccc3)ccc2n1 (centres undefined) |  | 100% | 35% |  | 
COC(=O)Nc1cn2ccccc2n1 |  |  |  | 0% | 54%
COC(=O)Nc1nc2cc(C(Cl)=C(Cl)Cl)ccc2[nH]1 | 99% | 69% | 57% |  | 
CC(C)OC(=O)Nc1ccc2[nH]c(-c3cscn3)nc2c1 [CAMBENDAZOLE] | 73% | 0% | 0% | 100% | 
c1ccc2[nH]c(-c3cscn3)nc2c1 [THIABENDAZOLE] | 26% | 0% |  | 86% | 100%
